Substrate in series [1]: CC1=C(CCCNC(=O)OC(C)(C)C)C(=O)c2c(O)cccc2C1=O
The experiment in a line: The Michaelis-Menten constant for NADH oxidation by pig heart LipDH (lipoamide dehydrogenase).

Substrate in series [2]: CC1=C(CCCNC(=O)OC(C)(C)C)C(=O)c2ccccc2C1=O
Described as above.

Substrate in series [3]: CC1=C(CCC(=O)O)C(=O)c2c(O)cccc2C1=O
Described as above.

Substrate in series [4]: CC1=C(CCC(=O)O)C(=O)c2ccccc2C1=O
The series is described as above.

Substrate in series [5]: CC1=C(CCC(=O)NCCCN2CCN(C)CC2)C(=O)c2c(O)cccc2C1=O
The series is described as above.

Substrate in series [6]: CC1=CC(=O)c2ccccc2C1=O
In words: (§1) The Michaelis-Menten constant for […] by pig heart LipDH (lipoamide dehydrogenase). Put shortly:
(§2)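 Recombinant T. cruzi LipDH (E. coli, purified) or pig heart LipDH, 0.1–2.5 µg/mL. Buffer was 50 mM potassium phosphate, 1 mM EDTA, pH 7.0, with 100 µM NADH and naphthoquinone at 10 µM–1.2 mM; all assays carried equal DMSO. Run at 31 °C, started with enzyme, NADH decrease followed at 340 nm. Km and Vmax from Lineweaver–Burk plots. At least duplicate.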

Substrate in series [7]: CC1=C(CCC(=O)NCCCN2CCN(C)CC2)C(=O)c2ccccc2C1=O
The description is as §1. Put shortly:
as §2

Substrate in series [8]: CC1=CC(=O)c2c(O)cccc2C1=O
The series is described as §1. In a few lines: as §2

Substrate in series [9]: CC1=C(CCCNC(=O)OC(C)(C)C)C(=O)c2c(O)cccc2C1=O
In words: (§3) Vmax is the maximum velocity of the pig heart LipDH (lipoamide dehydrogenase) catalyzed NADH oxidation. In a few lines:
as §2

Substrate in series [10]: CC1=CC(=O)c2ccccc2C1=O
The series is described as §3. Put shortly:
as §2

Substrate in series [11]: CC1=C(CCC(=O)NCCCN2CCN(C)CC2)C(=O)c2ccccc2C1=O
Described as §3. Put shortly:
as §2

Substrate in series [12]: CC1=C(CCCNC(=O)OC(C)(C)C)C(=O)c2ccccc2C1=O
Described as §3. In a few lines: as §2

Substrate in series [13]: CC1=C(CCC(=O)O)C(=O)c2c(O)cccc2C1=O
Described as §3. Put shortly:
as §2

Substrate in series [14]: CC1=CC(=O)c2c(O)cccc2C1=O
The description is as §3. Put shortly: as §2

Substrate in series [15]: CC1=C(CCC(=O)O)C(=O)c2ccccc2C1=O
Described as §3. Put shortly:
as §2

Substrate in series [16]: CC1=C(CCC(=O)NCCCN2CCN(C)CC2)C(=O)c2c(O)cccc2C1=O
The description is as §3. Put shortly:
as §2

B1: Dihydrolipoyl dehydrogenase, mitochondrial (Sus scrofa), P09623 (protein)
chain: MQSWSRVYCTLAKRGHFNRIAHGLQGVSAVPLRTYADQPIDADVTVIGSGPGGYVAAIKAAQLGFKTVCIEKNETLGGTCLNVGCIPSKALLNNSHYYHMAHGKDFASRGIEMSEVRLNLEKMMEQKSNAVKALTGGIAHLFKQNKVVRVNGYGKITGKNQVTATKADGSTEVINTKNILIATGSEVTPFPGITIDEDTVVSSTGALSLKKVPEKMVVIGAGVIGVELGSVWQRLGADVTAVELLGHVGGIGIDMEVSKNFQRILQKQGFKFKLNTKVIGATKKSDGNIDVSIEAASGGKAEVITCDVLLVCIGRRPFTQNLGLEELGIELDPRGRIPVNTRFQTKIPNIYAIGDVVAGPMLAHKAEDEGIICVEGMAGGAVHIDYNCVPSVIYTHPEVAWVGKSEEQLKEEGIEYKVGKFPFAANSRAKTNADTDGMVKILGQKSTDRVLGAHIIGPGAGEMINEAALALEYGASCEDIARVCHAHPTLSEAFREANLAASFGKAINF
Usually Km stands for the substrate concentration at which the rate is half of its maximum. In general, Vmax refers to the rate approached at saturating substrate. As for B1, the Km came to 40 µM in series [1]; 25 µM in series [2]; 75 µM in series [3]; 40 µM in [4]; 15 µM in [5]; 72 µM in series [6]. For the same protein, the Km in series [7] was 110 µM; in [8], 74 µM. The Vmax in series [9] turned out to be 1.66 µM/min/mg; in [10], 11.5 µM/min/mg; in series [11], 3.46 µM/min/mg; in series [12], 1.03 µM/min/mg; in series [13], 2.2 µM/min/mg; in [14] it was 25.3 µM/min/mg. The Vmax in series [15] was 1.52 µM/min/mg; in series [16] it was 1.09 µM/min/mg.

The record behind these values is ChEMBL document CHEMBL1134791, “2- and 3-substituted 1,4-naphthoquinone derivatives as subversive substrates of trypanothione reductase and lipoamide dehydrogenase from Trypanosoma cruzi: synthesis and correlation between redox cycling activities and in vitro cytotoxicity” (J Med Chem, 2001).
